Experimental data published in ChEMBL document CHEMBL1817648, “Synthesis and in vitro antibacterial activity of a series of novel gatifloxacin derivatives” (Eur J Med Chem, 2011).
Converted amounts (≈) assume the structure as drawn.

Legend:
Staphylococcus aureus [1] = test: Antibacterial activity against Staphylococcus aureus ATCC 25923 after 18 to 24 hrs by NCCLS M100-S11 two fold serial dilution method; type: functional; conditions: ATCC25923
Pseudomonas aeruginosa [2] = test: Antibacterial activity against Pseudomonas aeruginosa 09-33 after 18 to 24 hrs by NCCLS M100-S11 two fold serial dilution method; type: functional
Enterococcus faecalis [3] = test: Antibacterial activity against Enterococcus faecalis 08-10 after 18 to 24 hrs by NCCLS M100-S11 two fold serial dilution method; type: functional
Pseudomonas aeruginosa [4] = test: Antibacterial activity against Pseudomonas aeruginosa 09-34 after 18 to 24 hrs by NCCLS M100-S11 two fold serial dilution method; type: functional
Enterococcus faecalis [5] = test: Antibacterial activity against Enterococcus faecalis 08-12 after 18 to 24 hrs by NCCLS M100-S11 two fold serial dilution method; type: functional
[6] = test system: Staphylococcus epidermidis; test: Antibacterial activity against methicillin-sensitive Staphylococcus epidermidis 09-6 after 18 to 24 hrs by NCCLS M100-S11 two fold serial dilution method; type: functional
Outline: (§1)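 Two-fold serial dilution in agar medium. MIC read as the lowest concentration giving complete inhibition of bacterial growth after incubation at 35 °C for 18–24 h.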

Pseudomonas aeruginosa [7] = test: Antibacterial activity against Pseudomonas aeruginosa 09-32 after 18 to 24 hrs by NCCLS M100-S11 two fold serial dilution method; type: functional
Escherichia coli [8] = test: Antibacterial activity against Escherichia coli 08-21 after 18 to 24 hrs by NCCLS M100-S11 two fold serial dilution method; type: functional
Streptococcus pneumoniae [9] = test: Antibacterial activity against Streptococcus pneumoniae 08-2 after 18 to 24 hrs by NCCLS M100-S11 two fold serial dilution method; type: functional
Enterococcus faecium [10] = test: Antibacterial activity against Enterococcus faecium 08-7 after 18 to 24 hrs by NCCLS M100-S11 two fold serial dilution method; type: functional
Escherichia coli [11] = test: Antibacterial activity against Escherichia coli ATCC 25922 after 18 to 24 hrs by NCCLS M100-S11 two fold serial dilution method; type: functional; conditions: ATCC25922
Pseudomonas aeruginosa [12] = test: Antibacterial activity against Pseudomonas aeruginosa ATCC 27853 after 18 to 24 hrs by NCCLS M100-S11 two fold serial dilution method; type: functional
Streptococcus pneumoniae [13] = test: Antibacterial activity against Streptococcus pneumoniae 08-4 after 18 to 24 hrs by NCCLS M100-S11 two fold serial dilution method; type: functional
[14] = test system: Staphylococcus epidermidis; test: Antibacterial activity against methicillin-sensitive Staphylococcus epidermidis 09-3 after 18 to 24 hrs by NCCLS M100-S11 two fold serial dilution method; type: functional; outline: as §1
Staphylococcus aureus [15] = test: Antibacterial activity against methicillin-resistant Staphylococcus aureus 08-1 after 18 to 24 hrs by NCCLS M100-S11 two fold serial dilution method; type: functional; outline: as §1
Staphylococcus aureus [16] = test: Antibacterial activity against methicillin-sensitive Staphylococcus aureus 08-1 after 18 to 24 hrs by NCCLS M100-S11 two fold serial dilution method; type: functional
Klebsiella pneumoniae [17] = test: Antibacterial activity against Klebsiella pneumoniae 09-23 after 18 to 24 hrs by NCCLS M100-S11 two fold serial dilution method; type: functional
Escherichia coli [18] = test: Antibacterial activity against Escherichia coli 08-22 after 18 to 24 hrs by NCCLS M100-S11 two fold serial dilution method; type: functional
[19] = Cytotoxicity against african green monkey Vero cells after 72 hrs by MTT assay; type: cell-based; conditions: chlorocebus sabaeus
Outline: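 Vero cells were kept in Minimum Essential Medium with Earle's salts plus 10% fetal bovine serum at 37 °C under 5% CO₂. Cells were seeded at 1 × 10⁴ per well and allowed to recover 24 h. Medium was then replaced with assay medium containing compound or no drug, and cells were exposed for 72 h. CC₅₀ is the 50% cellular cytotoxic concentration.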

[20] = test system: Staphylococcus epidermidis; test: Antibacterial activity against methicillin-resistant Staphylococcus epidermidis 09-4 after 18 to 24 hrs by NCCLS M100-S11 two fold serial dilution method; type: functional; outline: as §1
Klebsiella pneumoniae [21] = test: Antibacterial activity against Klebsiella pneumoniae 09-22 after 18 to 24 hrs by NCCLS M100-S11 two fold serial dilution method; type: functional
Enterococcus faecium [22] = test: Antibacterial activity against Enterococcus faecium 08-2 after 18 to 24 hrs by NCCLS M100-S11 two fold serial dilution method; type: functional

| Structure (SMILES) | MIC (Staphylococcus aureus [1]) [µg/mL] | MIC (Pseudomonas aeruginosa [2]) [µg/mL] | MIC (Enterococcus faecalis [3]) [µg/mL] | MIC (Pseudomonas aeruginosa [4]) [µg/mL] | MIC (Enterococcus faecalis [5]) [µg/mL] | MIC [6] [µg/mL] | MIC (Pseudomonas aeruginosa [7]) [µg/mL] | MIC (Escherichia coli [8]) [µg/mL] | MIC (Streptococcus pneumoniae [9]) [µg/mL] | MIC (Enterococcus faecium [10]) [µg/mL] | MIC (Escherichia coli [11]) [µg/mL] | MIC (Pseudomonas aeruginosa [12]) [µg/mL] | MIC (Streptococcus pneumoniae [13]) [µg/mL] | MIC [14] [µg/mL] | MIC (Staphylococcus aureus [15]) [µg/mL] | MIC (Staphylococcus aureus [16]) [µg/mL] | MIC (Klebsiella pneumoniae [17]) [µg/mL] | MIC (Escherichia coli [18]) [µg/mL] | CC50 at 72 h [19] [µg/mL] | MIC [20] [µg/mL] | further results |
| --- | --- | --- | --- | --- | --- | --- | --- | --- | --- | --- | --- | --- | --- | --- | --- | --- | --- | --- | --- | --- | --- |
| CCO/N=C(\C)CN1CCN(c2c(F)cc3c(=O)c(C(=O)O)cn(C4CC4)c3c2OC)CC1C (configuration not stated) | 0.125 (≈ 0.263 µM) | > 128 | > 128 | > 128 | > 128 | 0.25 (≈ 0.527 µM) | > 128 | > 128 | > 128 | > 128 | 128 (≈ 270 µM) | > 128 | 2 (≈ 4.21 µM) | 0.25 (≈ 0.527 µM) | 0.25 (≈ 0.527 µM) | 0.25 (≈ 0.527 µM) | > 128 | > 128 | 31.2 (≈ 65.9 µM) | 0.25 (≈ 0.527 µM) | MIC (Klebsiella pneumoniae [21]): > 128 µg/mL; MIC (Enterococcus faecium [22]): > 128 µg/mL |
| COc1c(N2CCN(C/C(C)=N/NC(N)=O)C(C)C2)c(F)cc2c(=O)c(C(=O)O)cn(C3CC3)c12 (configuration not stated) | 4 (≈ 8.19 µM) | > 128 | > 128 | > 128 | > 128 | 1 (≈ 2.05 µM) | 64 (≈ 131 µM) | > 128 | 64 (≈ 131 µM) | > 128 | > 128 | > 128 | 2 (≈ 4.09 µM) | 2 (≈ 4.09 µM) | 2 (≈ 4.09 µM) | > 128 | > 128 | > 128 | 500 (≈ 1020 µM) | 2 (≈ 4.09 µM) | MIC (Klebsiella pneumoniae [21]): > 128 µg/mL; MIC (Enterococcus faecium [22]): > 128 µg/mL |
| COc1c(N2CCN(C/C(C)=N/NC(C)=O)C(C)C2)c(F)cc2c(=O)c(C(=O)O)cn(C3CC3)c12 (configuration not stated) | 0.25 (≈ 0.513 µM) | 64 (≈ 131 µM) | 16 (≈ 32.8 µM) | 2 (≈ 4.1 µM) | 16 (≈ 32.8 µM) | 0.25 (≈ 0.513 µM) | 0.25 (≈ 0.513 µM) | 16 (≈ 32.8 µM) | 8 (≈ 16.4 µM) | 16 (≈ 32.8 µM) | 8 (≈ 16.4 µM) | 4 (≈ 8.2 µM) | 0.25 (≈ 0.513 µM) | 0.25 (≈ 0.513 µM) | 0.25 (≈ 0.513 µM) | 0.25 (≈ 0.513 µM) | 4 (≈ 8.2 µM) | 16 (≈ 32.8 µM) | 707 (≈ 1450 µM) | 0.25 (≈ 0.513 µM) | MIC (Klebsiella pneumoniae [21]): 0.25 µg/mL (≈ 0.513 µM); MIC (Enterococcus faecium [22]): 16 µg/mL (≈ 32.8 µM) |
| COc1c(N2CCN(C/C(C)=N/NC(=O)c3ccncc3)C(C)C2)c(F)cc2c(=O)c(C(=O)O)cn(C3CC3)c12 (configuration not stated) | 2 (≈ 3.63 µM) | 128 (≈ 232 µM) | 128 (≈ 232 µM) | 32 (≈ 58.1 µM) | 128 (≈ 232 µM) | 0.25 (≈ 0.454 µM) | 4 (≈ 7.26 µM) | 128 (≈ 232 µM) | 32 (≈ 58.1 µM) | 64 (≈ 116 µM) | 16 (≈ 29.1 µM) | 4 (≈ 7.26 µM) | 4 (≈ 7.26 µM) | 0.25 (≈ 0.454 µM) | 32 (≈ 58.1 µM) | 2 (≈ 3.63 µM) | 32 (≈ 58.1 µM) | 64 (≈ 116 µM) | 250 (≈ 454 µM) | 2 (≈ 3.63 µM) | MIC (Klebsiella pneumoniae [21]): 16 µg/mL (≈ 29.1 µM); MIC (Enterococcus faecium [22]): 64 µg/mL (≈ 116 µM) |
| COc1c(N2CCN(C/C(C)=N/Nc3ccccc3)C(C)C2)c(F)cc2c(=O)c(C(=O)O)cn(C3CC3)c12 (configuration not stated) | 0.125 (≈ 0.24 µM) | 4 (≈ 7.67 µM) | 4 (≈ 7.67 µM) | 0.25 (≈ 0.479 µM) | 4 (≈ 7.67 µM) | 0.25 (≈ 0.479 µM) | 0.25 (≈ 0.479 µM) | 4 (≈ 7.67 µM) | 0.25 (≈ 0.479 µM) | 4 (≈ 7.67 µM) | 0.5 (≈ 0.959 µM) | 2 (≈ 3.83 µM) | 0.25 (≈ 0.479 µM) | 0.25 (≈ 0.479 µM) | 0.125 (≈ 0.24 µM) | 0.125 (≈ 0.24 µM) | 0.125 (≈ 0.24 µM) | 0.25 (≈ 0.479 µM) | 11.1 (≈ 21.2 µM) | 0.25 (≈ 0.479 µM) | MIC (Klebsiella pneumoniae [21]): 0.25 µg/mL (≈ 0.479 µM); MIC (Enterococcus faecium [22]): 4 µg/mL (≈ 7.67 µM) |
| COc1c(N2CCN(C/C(C)=N/O)C(C)C2)c(F)cc2c(=O)c(C(=O)O)cn(C3CC3)c12 (configuration not stated) | 0.25 (≈ 0.56 µM) | > 128 | > 128 | > 128 | > 128 | 0.25 (≈ 0.56 µM) | 32 (≈ 71.7 µM) | > 128 | 128 (≈ 287 µM) | > 128 | 128 (≈ 287 µM) | 32 (≈ 71.7 µM) | 0.25 (≈ 0.56 µM) | 0.25 (≈ 0.56 µM) | > 128 | 0.25 (≈ 0.56 µM) | > 128 | > 128 | 177 (≈ 396 µM) | 0.25 (≈ 0.56 µM) | MIC (Klebsiella pneumoniae [21]): > 128 µg/mL; MIC (Enterococcus faecium [22]): > 128 µg/mL |
